# Experimental data: ChEMBL document CHEMBL4196144, “Minor Nortriterpenoids from the Twigs and Leaves of Rhododendron latoucheae” (J Nat Prod, 2018)
# Columns and labels:
# Human alphaherpesvirus 1 = assay: Antiviral activity against HSV1 F VR 733 infected in African green monkey Vero cells assessed as inhibition of virus-induced cytopathic effect; format: functional, organism-based; settings: Human alphaherpesvirus 1, Strain F ATCC VR 733, Vero
# [1] = Cytotoxicity against African green monkey Vero cells measured after 48 hrs; format: cell-based; settings: chlorocebus sabaeus, read-out: TC50
# In short: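 TC50 is the concentration that inhibits Vero cell growth by 50%. It is used with the antiviral IC50 to give a selectivity index (TC50/IC50).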
# [2] = Selectivity index, ratio of TC50 for African green monkey Vero cells to IC50 for HSV1 strain F VR 733 infected in African green monkey Vero cells; format: toxicity; settings: read-out: Selectivity Index
# In short: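 Calculated as TC50/IC50 in Vero cells. TC50 is the cytotoxic concentration that inhibits Vero cell growth by 50%. No SI was assigned where it could not be determined under the test conditions.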
# Influenza A virus = assay: Antiviral activity against Influenza A virus A/95-359 infected in MDCK cells assessed as inhibition of virus-induced cytopathic effect; format: functional, organism-based; settings: A/95-359, MDCK
# In short: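 MDCK cells; IC50 given as the mean of three independent determinations.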
# [3] = Cytotoxicity against MDCK cells measured after 48 hrs; format: cell-based, Canis lupus familiaris; settings: dog, read-out: TC50
# In short: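 TC50 is the concentration that inhibits MDCK cell growth by 50%, reported as the mean of three independent determinations. It is paired with the anti-influenza A IC50 to give a selectivity index (TC50/IC50).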
# [4] = Selectivity index, ratio of TC50 for MDCK cells to IC50 for Influenza A virus A/95-359 infected in MDCK cells; format: toxicity, cell-based; settings: dog, read-out: Selectivity Index
# In short: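 Ratio of TC50 to IC50, both in MDCK cells. TC50 is the concentration that inhibits MDCK cell growth by 50%. Values are means of three independent determinations. No SI was assigned where it could not be determined under the test conditions.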
SMILES,IC50 (Human alphaherpesvirus 1) [µM],CC50 at 48 h [1] [µM],selectivity ratio [2],IC50 (Influenza A virus) [µM],CC50 at 48 h [3] [µM],selectivity ratio [4]
CC1=C2C3=CC[C@@H]4[C@@]5(C)C[C@@H](O)[C@@H](O)[C@@](C)(CO)[C@@H]5CC[C@@]4(C)[C@]3(C)CC[C@@]23CC[C@]1(C)OO3,6.41,23.1,3.6,> 33.3,57.7,–
CC(=O)CCC1=C(C(C)=O)C2=CC[C@@H]3[C@@]4(C)C[C@@H](O)[C@@H](O)[C@](C)(CO)[C@@H]4CC[C@@]3(C)[C@]2(C)CC1,> 33.3,69.3,–,> 33.3,> 100,–
Cc1ccc2c(c1C)C1=CC[C@@H]3[C@@]4(C)C[C@@H](O)[C@H](O)[C@@](C)(CO)[C@@H]4CC[C@@]3(C)[C@]1(C)CC2,0.41,1.78,4.3,1.23,3.7,3
CC1=C2C3=CC[C@@H]4[C@@]5(C)CC[C@@H](O)[C@](C)(CO)[C@@H]5CC[C@@]4(C)[C@]3(C)CC[C@]23CC[C@@]1(C)OO3,> 11.1,33.3,–,> 11.1,19.2,–
CC1=C2C3=CC[C@@H]4[C@@]5(C)CC[C@@H](O)[C@@](C)(CO)[C@@H]5CC[C@@]4(C)[C@]3(C)CC[C@@]23CC[C@]1(C)OO3,> 11.1,57.7,–,> 11.1,19.2,–
Cc1ccc2c(c1C)C1=CC[C@@H]3[C@@]4(C)[C@H](O)[C@@H](O)[C@@H](O)[C@@](C)(CO)[C@@H]4CC[C@@]3(C)[C@]1(C)CC2,> 0.41,1.78,–,> 1.23,2.57,–
Cc1ccc2c(c1C)C1=CC[C@@H]3[C@@]4(C)CC[C@@H](O)[C@](C)(CO)[C@@H]4CC[C@@]3(C)[C@]1(C)CC2,> 1.23,5.34,–,> 11.1,19.2,–
Cc1ccc2c(c1C)C1=CC[C@@H]3[C@@]4(C)C[C@@H](O)[C@@H](O)[C@](C)(CO)[C@@H]4CC[C@@]3(C)[C@]1(C)CC2,> 1.23,3.7,–,> 3.7,7.7,–
Cc1ccc2c(c1C)C1=CC[C@@H]3[C@@]4(C)[C@H](O)C[C@@H](O)[C@](C)(CO)[C@@H]4CC[C@@]3(C)[C@]1(C)CC2,> 3.7,11.1,–,> 3.7,16,–
Nc1nc2c(ncn2COCCO)c(=O)[nH]1 [ACYCLOVIR],0.41,> 100,> 244,–,–,–
CCOC(=O)C1=C[C@@H](OC(CC)CC)[C@H](NC(C)=O)[C@@H](N)C1 [OSELTAMIVIR],–,–,–,1.63,–,–
